“Also recorded” adds a separate entry of the source. Read-outs that look alike come from different tables or passages of the source.

Series [1] addresses T1, P450 1A1 (Homo sapiens, UniProt P04798).
T1 sequence (P04798 1-512): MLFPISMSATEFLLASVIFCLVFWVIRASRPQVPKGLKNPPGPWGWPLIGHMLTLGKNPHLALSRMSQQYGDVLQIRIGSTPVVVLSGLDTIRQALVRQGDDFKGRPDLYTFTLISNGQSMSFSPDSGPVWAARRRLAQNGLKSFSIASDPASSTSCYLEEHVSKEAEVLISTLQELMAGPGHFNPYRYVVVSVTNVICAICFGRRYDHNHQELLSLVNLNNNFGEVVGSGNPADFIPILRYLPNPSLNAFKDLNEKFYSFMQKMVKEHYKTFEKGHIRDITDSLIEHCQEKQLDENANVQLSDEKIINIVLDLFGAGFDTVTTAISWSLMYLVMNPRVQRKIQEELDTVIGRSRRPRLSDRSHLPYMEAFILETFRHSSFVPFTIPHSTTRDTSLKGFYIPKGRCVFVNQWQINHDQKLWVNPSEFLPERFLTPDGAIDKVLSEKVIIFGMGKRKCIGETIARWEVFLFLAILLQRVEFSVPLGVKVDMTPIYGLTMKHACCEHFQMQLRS
The series is described as follows: P450 1A1-dependent deethylation of resorufin ethyl ether. Type of series: biochemical.

Series [2] deals with T1, P450 1A1. Kind of series: Time-dependent inhibition kinetics of P450 1A1. The format is biochemical. The following applies: for kinact: read-out: limiting kinact; for time-dependent inhibition of P450 1A1 (type of inhibition): time-course curves. An outline of the steps: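 Human P450 1A1 microsomes (1.6 nM) were used with 5 μM resorufin ethyl ether in pH 7.6 phosphate buffer, with the NADPH-regenerating system added to start the reaction at 37 °C. Product was monitored continuously for 6 min at several inhibitor concentrations. Progress curves were fitted to second-order polynomials, and their derivatives gave activity over time. Semilog plots gave t1/2 (0.693/kinact), and KI and limiting kinact came from Kitz–Wilson plots (1/kinact vs 1/[I]).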

The target in series [3] is T1, P450 1A1. The series is described as follows: NADPH-dependency assay. Type of series: biochemical. The note with it: for NADPH-dependency of the inhibition of P450 1A1: 5 min preincubation with vs without NADPH. Summed up: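 Human P450 1A1 microsomes (1.6 nM final) were used in 0.1 M potassium phosphate pH 7.6 with MgCl2, with inhibitor in DMSO at 0.00625 or 0.1 μM. Preincubation was 5 min at 37 °C either with an NADPH-regenerating system, then started with 5 μM resorufin ethyl ether, or without NADPH, then started with regenerating system plus substrate. Resorufin time-course was read at ex 535/em 585 nm, 37 °C.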

For series [4], the target named is T1, P450 1A1. The following applies: read-out: Ki of well-known P450 1A1 inhibitors; cited from earlier work.
In the next series the target is T2, P450 2B1 (Rattus norvegicus, UniProt P00176).
T2 sequence (P00176 1-491): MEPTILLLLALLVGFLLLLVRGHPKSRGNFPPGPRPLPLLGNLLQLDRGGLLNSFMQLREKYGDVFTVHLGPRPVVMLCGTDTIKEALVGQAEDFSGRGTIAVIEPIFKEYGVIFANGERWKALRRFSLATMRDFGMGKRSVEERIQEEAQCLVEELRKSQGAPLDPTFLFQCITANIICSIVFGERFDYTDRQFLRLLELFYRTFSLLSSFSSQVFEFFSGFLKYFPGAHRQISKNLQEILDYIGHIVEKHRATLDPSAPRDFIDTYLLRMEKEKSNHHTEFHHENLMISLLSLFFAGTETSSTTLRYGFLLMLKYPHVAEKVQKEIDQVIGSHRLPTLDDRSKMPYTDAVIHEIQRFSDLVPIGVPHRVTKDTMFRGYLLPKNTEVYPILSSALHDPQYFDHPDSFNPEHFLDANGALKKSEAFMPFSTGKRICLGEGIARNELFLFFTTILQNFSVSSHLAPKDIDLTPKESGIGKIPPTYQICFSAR
The series is described as follows: P450 2B1-dependent depentylation of resorufin pentyl ether. Type of series: biochemical. An outline of the steps:
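Rat P450 2B1 microsomes (5 nM final) were used in 0.1 M potassium phosphate pH 7.6 with MgCl2, with 5 μM resorufin pentyl ether in DMSO. Reactions were started with an NADPH-regenerating system (NADP+, glucose 6-phosphate, G6PDH) and run at 37 °C. Resorufin formation was followed continuously at ex 535/em 585 nm.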

For another series, the target named is T3, P450 1A2 over P450 1A1 (Homo sapiens, UniProt P05177).
T3 sequence (P05177 1-516): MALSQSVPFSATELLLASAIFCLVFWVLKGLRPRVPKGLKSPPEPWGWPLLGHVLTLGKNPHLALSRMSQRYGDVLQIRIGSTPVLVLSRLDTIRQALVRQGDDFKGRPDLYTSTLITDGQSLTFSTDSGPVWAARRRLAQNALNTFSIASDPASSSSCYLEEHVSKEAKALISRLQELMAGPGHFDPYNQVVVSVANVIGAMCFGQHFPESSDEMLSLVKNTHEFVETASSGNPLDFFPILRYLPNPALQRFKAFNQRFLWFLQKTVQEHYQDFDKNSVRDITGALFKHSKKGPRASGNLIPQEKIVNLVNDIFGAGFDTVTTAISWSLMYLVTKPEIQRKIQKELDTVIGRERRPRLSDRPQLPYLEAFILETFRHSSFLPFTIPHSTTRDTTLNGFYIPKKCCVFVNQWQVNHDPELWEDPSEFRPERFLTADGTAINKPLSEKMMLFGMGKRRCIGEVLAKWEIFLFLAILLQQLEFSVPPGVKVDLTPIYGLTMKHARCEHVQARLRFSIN
The series is described as follows: P450 1A2-dependent demethylation of resorufin methyl ether. Type of series: biochemical. The note with it: human, recombinant human CYP1A1 and CYP1A2 supersomes, pH 7.6.

A further series addresses T4, P450 1A2 (Homo sapiens, UniProt P05177).
T4 sequence (P05177 1-516): T3 sequence (P05177 1-516)
Described as above. The format is biochemical.

For a further series, the target named is T5, P450 1A1 over P450 1A2 (Homo sapiens, UniProt P04798).
T5 sequence (P04798 1-512): T1 sequence (P04798 1-512)
Kind of series: P450 1A1-dependent deethylation of resorufin ethyl ether. Type of series: biochemical. The following applies: human, recombinant human CYP1A1 and CYP1A2 supersomes, pH 7.6.

As to `C#Cc1ccc2cc(-c3ccccc3)c(=O)oc2c1` [7E3PC, 7-ethynyl-3-phenylcoumarin, reference compound], the Ki at P450 1A1 [1] was found to be 740 nM.
Turning to `C#Cc1ccc2c(=O)cc(-c3ccccc3)oc2c1` [7EF, 7-Ethynylflavone], on P450 1A1 [2], the Ki was found to be 35 ± 12 nM; the inactivation rate constant (kinact) – broadly, the maximal first-order rate at which the target is inactivated – is 0.007 s⁻¹; the “time-dependent inhibition of P450 1A1 (type of inhibition)” value (“time-dependent inhibition of P450 1A1” for short) was “time- and concentration-dependently inhibit P450 1A1”. Besides, the “NADPH-dependency of the inhibition of P450 1A1” value on P450 1A1 [3] is reported as “exhibit NADPH-dependency”. Besides, the “effect of 5 min preincubation with NADPH on P450 1A1 activity” value (from here on “effect of 5 min preincubation with NADPH”) at P450 1A1 [3] (inhibitor 0.00625 μM) was “complete inhibition; also recorded: completely subvert the enzymatic activity”.
On to `C#Cc1cccc(-c2cc(=O)c3ccccc3o2)c1` [3′EF, 3′-Ethynylflavone], for which, at P450 1A1 [2], the Ki came to 53 ± 7 nM; the inactivation rate constant (kinact) was 0.00767 s⁻¹; the “time-dependent inhibition of P450 1A1” value is “time- and concentration-dependently inhibit P450 1A1”. Moreover, the “NADPH-dependency of the inhibition of P450 1A1” value on P450 1A1 [3] is “exhibit NADPH-dependency”. Moreover, the “effect of 5 min preincubation with NADPH” value on P450 1A1 [3] (inhibitor 0.00625 μM) is on record as “complete inhibition; also recorded: completely subvert the enzymatic activity”.
On to `c1cc2ccc3cccc4ccc(c1)c2c34` [pyrene], for which the Ki at P450 1A1 [4] is approximately 40 nM.
Take `C#Cc1ccccc1-c1cc(=O)c2ccccc2o1` [2′EF, 2′-Ethynylflavone]: at P450 1A1 [2], the “time-dependent inhibition of P450 1A1” value is on record as “only a competitive inhibitor”. Moreover, the Ki is 1640 nM on P450 1A1 [1], 15700 nM on P450 2B1 and 230 nM at P450 1A2. Further, on P450 1A1 [3], the “NADPH-dependency of the inhibition of P450 1A1” value is “does not NADPH-dependently inhibit P450 1A1”. In addition, the “effect of 5 min preincubation with NADPH” value at P450 1A1 [3] (inhibitor 0.1 μM) is recorded as “slight influence on enzymatic activity”. The selectivity ratio at 6 min on P450 1A2 over P450 1A1 was found to be 7.2.
`C#Cc1ccc(-c2cc(=O)c3ccccc3o2)cc1` [4′EF, 4′-Ethynylflavone]: at P450 1A1 [2], the Ki came to 56 ± 14 nM; the maximal inactivation rate constant (kinact) was 0.0055 s⁻¹; the “time-dependent inhibition of P450 1A1” value was “time- and concentration-dependently inhibit P450 1A1”. Moreover, on P450 1A1 over P450 1A2, the selectivity ratio at 6 min was 85. The “NADPH-dependency of the inhibition of P450 1A1” value on P450 1A1 [3] is “exhibit NADPH-dependency”. Further, the “effect of 5 min preincubation with NADPH” value at P450 1A1 [3] (inhibitor 0.00625 μM) is reported as “complete inhibition”. In addition, the Ki on P450 1A2 was found to be 3260 nM.
With `C#Cc1ccc2oc(-c3ccccc3)cc(=O)c2c1` [6EF, 6-Ethynylflavone], at P450 1A1 [2], the Ki was found to be 43 ± 8 nM; the maximal inactivation rate constant (kinact) was 0.0055 s⁻¹; the “time-dependent inhibition of P450 1A1” value was “time- and concentration-dependently inhibit P450 1A1”. At P450 1A1 [1], the Ki worked out at 35 nM. Besides, the selectivity ratio at 6 min on P450 1A1 over P450 1A2 was 177. In addition, on P450 1A1 [3], the “NADPH-dependency of the inhibition of P450 1A1” value was “exhibit NADPH-dependency”. Also, on P450 1A1 [3] (inhibitor 0.00625 μM), the “effect of 5 min preincubation with NADPH” value is on record as “complete inhibition”. This compound also came in with a Ki at P450 1A2 of 6200 nM.
Consider `O=c1cc(-c2ccccc2)oc2c1ccc1ccccc12` [αNF, α-naphthoflavone], for which the Ki on P450 1A1 [4] is approximately 40 nM.
As to `C#Cc1cccc2oc(-c3ccccc3)cc(=O)c12` [5EF, 5-Ethynylflavone], on P450 1A1 [2], the Ki is 510 ± 90 nM; the maximal inactivation rate constant (kinact) was 0.0011 s⁻¹; the “time-dependent inhibition of P450 1A1” value is “time- and concentration-dependently inhibit P450 1A1”. Also, the Ki at P450 1A1 [1] came out at 1230 nM. In addition, the “NADPH-dependency of the inhibition of P450 1A1” value on P450 1A1 [3] is “exhibit NADPH-dependency”. Besides, the “effect of 5 min preincubation with NADPH” value at P450 1A1 [3] (inhibitor 0.1 μM) is “considerable inhibition”.

The record behind these values is paper PMC4137986 (Chemical Research in Toxicology, 2014).
